In ChEMBL document CHEMBL4765495, “Semisynthesis and Biological Evaluation of Platencin Thioether Derivatives: Dual FabF and FabH Inhibitors against MRSA” (ACS Med Chem Lett, 2021):
Values after ≈ are worked out from the molar mass of the structure shown. Active and inactive are the calls of the source. The calls are words filed in the database; no cut-off is given here.

Legend:
Staphylococcus aureus [1] = test: Antibacterial activity against methicillin resistant Staphylococcus aureus assessed as inhibition of bacterial growth measured after 16 hrs by agar plate dilution method; type: functional
Summary of the method: (§1)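 Clinical MSSA and MRSA strains isolated from local hospitals; MIC determined by plate dilution; data from at least two independent experiments.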

Enterococcus faecalis = test: Antibacterial activity against Enterococcus faecalis ATCC 29212 assessed as inhibition of bacterial growth measured after 16 hrs by agar plate dilution method; type: functional
Staphylococcus aureus [2] = test: Antibacterial activity against Staphylococcus aureus ATCC 29213 assessed as inhibition of bacterial growth measured after 16 hrs by agar plate dilution method; type: functional
Summary of the method: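 MIC determined by plate dilution against the reference strain; values from at least two independent experiments.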

Staphylococcus aureus [3] = test: Antibacterial activity against methicillin resistant Staphylococcus aureus assessed as inhibition of bacterial growth measured after 18 hrs in presence of 10% human serum by resazurin dye based broth dilution assay; type: functional
Staphylococcus aureus [4] = test: Inhibition of Staphylococcus aureus FabH A81V/A111T mutant assessed as bacterial growth inhibition measured after 18 hrs by resazurin dye based broth dilution assay
Summary of the method: (§2)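 S. aureus strains carrying point mutations in the FabH active site; MIC determined by broth dilution; data from at least two independent experiments.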

Escherichia coli [5] = test: Antibacterial activity against Escherichia coli harboring delta tolC mutant assessed as inhibition of bacterial growth measured after 16 hrs by agar plate dilution method; type: functional
Escherichia coli [6] = test: Binding affinity to His6-tagged Escherichia coli FabH expressed in Escherichia coli BL21 (DE3) assessed as decrease in melting temperature at 10 uM by SYPRO orange based differential scanning fluorimetry
Summary of the method: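 Purified E. coli FabH melting curves were recorded with and without ligand by thermal-shift fluorometry in 1.0 M Tris-HCl, pH 6.8, a buffer chosen from seven screened. ΔTm was taken from the Tm shift; n = 4.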

Staphylococcus aureus [7] = test: Inhibition of Staphylococcus aureus FabH A81V mutant assessed as bacterial growth inhibition measured after 18 hrs by resazurin dye based broth dilution assay; summary of the method: as §2
Staphylococcus aureus [8] = test: Antibacterial activity against methicillin sensitive Staphylococcus aureus assessed as inhibition of bacterial growth measured after 16 hrs by agar plate dilution method; type: functional; summary of the method: as §1
[9] = biological target: T1, 3-oxoacyl-[acyl-carrier-protein] synthase 2 (Staphylococcus aureus) (UniProt Q5TKS0); test: Binding affinity to His6-tagged Staphylococcus aureus FabF expressed in Escherichia coli BL21 (DE3) assessed as decrease in melting temperature at 10 uM by SYPRO orange based differential scanning fluorimetry
T1 sequence (whole entry): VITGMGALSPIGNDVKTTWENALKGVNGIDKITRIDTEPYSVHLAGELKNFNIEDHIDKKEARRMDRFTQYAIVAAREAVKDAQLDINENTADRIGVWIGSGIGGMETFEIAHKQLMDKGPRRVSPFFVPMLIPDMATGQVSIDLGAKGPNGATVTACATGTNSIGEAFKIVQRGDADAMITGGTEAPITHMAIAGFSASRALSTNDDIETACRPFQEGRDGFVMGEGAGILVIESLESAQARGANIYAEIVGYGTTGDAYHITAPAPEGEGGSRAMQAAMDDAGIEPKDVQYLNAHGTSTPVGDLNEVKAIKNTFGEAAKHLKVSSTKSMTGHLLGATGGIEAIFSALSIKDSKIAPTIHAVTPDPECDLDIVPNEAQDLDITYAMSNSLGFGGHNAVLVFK
Summary of the method: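 S. aureus FabF melting curves were measured by DSF in 20 mM HEPES, 180 mM NaCl, pH 7.5, a buffer selected by screening seven buffers. ΔTm was derived from the melting-temperature shift caused by ligand; n = 4.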

Staphylococcus aureus [10] = test: Antibacterial activity against methicillin resistant Staphylococcus aureus infected in C57BL/6J mouse model of peritonitis assessed as mouse survival when infected with 2.5x10^7 CFU bacteria at 10 mg/kg, ip administered at 1 and 5 hrs post infection; type: functional, organism-based
Summary of the method: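 Female C57BL/6J mice given a higher intraperitoneal MRSA inoculum of 2.5 × 10^7 CFU; intraperitoneal treatment at 1 and 5 h post-infection; survival recorded.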

[11] = Binding affinity to His6-tagged Escherichia coli FabF C163Q mutant expressed in Escherichia coli BL21 (DE3) assessed as binding constant measured after 200 sec by isothermal titration calorimetry
Summary of the method: (§3)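 Ligands were dissolved in PBS (10 mM, pH 7.4) and titrated into E. coli FabF(C163Q) in the same buffer. Protein was at 12 or 14 μM and ligand at 250 μM. Thermodynamic parameters (ΔH, ΔS, ΔG, Kd, n) were calculated from the heat of binding. Runs were done at least three times; one representative run was used.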

Escherichia coli [12] = test: Binding affinity to His6-tagged Escherichia coli FabF C163Q mutant expressed in Escherichia coli BL21 (DE3) assessed as change in entropy measured after 200 sec by isothermal titration calorimetry; summary of the method: as §3
Escherichia coli [13] = test: Binding affinity to His6-tagged Escherichia coli FabF C163Q mutant expressed in Escherichia coli BL21 (DE3) assessed Gibbs free energy change measured after 200 sec by isothermal titration calorimetry; summary of the method: as §3
Escherichia coli [14] = test: Binding affinity to His6-tagged Escherichia coli FabF C163Q mutant expressed in Escherichia coli BL21 (DE3) assessed as change in enthalpy measured after 200 sec by isothermal titration calorimetry; summary of the method: as §3
Escherichia coli [15] = test: Binding affinity to His6-tagged Escherichia coli FabF C163Q mutant expressed in Escherichia coli BL21 (DE3) assessed as stoichiometry ratio measured after 200 sec by isothermal titration calorimetry; summary of the method: as §3

| Compound | MIC (Staphylococcus aureus [1]) [µg/mL] | MIC (Enterococcus faecalis) [µg/mL] | MIC (Staphylococcus aureus [2]) [µg/mL] | MIC (Staphylococcus aureus [3]) [µg/mL] | MIC (Staphylococcus aureus [4]) [µg/mL] | MIC (Escherichia coli [5]) [µg/mL] | Activity (Escherichia coli [6]) | MIC (Staphylococcus aureus [7]) [µg/mL] | MIC (Staphylococcus aureus [8]) [µg/mL] | Activity [9] | Activity (Staphylococcus aureus [10]) | Kd [11] [nM] | -TdeltaS (Escherichia coli [12]) [kcal/mol] | deltaG (Escherichia coli [13]) [kcal/mol] | deltaH (Escherichia coli [14]) [kcal/mol] | Ratio (Escherichia coli [15]) |
| --- | --- | --- | --- | --- | --- | --- | --- | --- | --- | --- | --- | --- | --- | --- | --- | --- |
| C=C1C[C@]23C=C(Sc4ccc(Br)cc4)C(=O)[C@@](C)(CCC(=O)Nc4c(O)ccc(C(=O)O)c4O)[C@@H]2CC1CC3 (single isomer, unassigned) | 1 (≈ 1.63 µM) | 2 (≈ 3.27 µM) | 4 (≈ 6.53 µM) | 16 | 4 (≈ 6.53 µM) | > 32 | Active | 8 (≈ 13.1 µM) | 1 (≈ 1.63 µM) | Active | – | – | – | – | – | – |
| C=C1C[C@]23C=C(Sc4ccc(C)cc4)C(=O)[C@@](C)(CCC(=O)Nc4c(O)ccc(C(=O)O)c4O)[C@@H]2CC1CC3 (single isomer, unassigned) | 1 (≈ 1.83 µM) | 2 (≈ 3.65 µM) | 4 (≈ 7.3 µM) | > 32 | 16 (≈ 29.2 µM) | > 32 | Active | 16 (≈ 29.2 µM) | 2 (≈ 3.65 µM) | Active | – | – | – | – | – | – |
| C=C1C[C@]23C=C(Sc4ccccc4C)C(=O)[C@@](C)(CCC(=O)Nc4c(O)ccc(C(=O)O)c4O)[C@@H]2CC1CC3 (single isomer, unassigned) | 1 (≈ 1.83 µM) | 2 (≈ 3.65 µM) | 1 (≈ 1.83 µM) | 32 | 4 (≈ 7.3 µM) | > 32 | Active | 4 (≈ 7.3 µM) | 1 (≈ 1.83 µM) | Active | – | – | – | – | – | – |
| C=C1C[C@]23C=C(Sc4cccs4)C(=O)[C@@](C)(CCC(=O)Nc4c(O)ccc(C(=O)O)c4O)[C@@H]2CC1CC3 (single isomer, unassigned) | 2 (≈ 3.71 µM) | – | 2 (≈ 3.71 µM) | – | – | – | Active | – | 2 (≈ 3.71 µM) | Active | – | – | – | – | – | – |
| C=C1C[C@]23C=C(SCc4ccccc4)C(=O)[C@@](C)(CCC(=O)Nc4c(O)ccc(C(=O)O)c4O)[C@@H]2CC1CC3 (single isomer, unassigned) | 1 (≈ 1.83 µM) | 2 (≈ 3.65 µM) | 2 (≈ 3.65 µM) | 16 | 4 (≈ 7.3 µM) | > 32 | Active | 8 (≈ 14.6 µM) | 1 (≈ 1.83 µM) | Active | inactive | – | – | – | – | – |
| C=C1C[C@]23C=C(Sc4ncccn4)C(=O)[C@@](C)(CCC(=O)Nc4c(O)ccc(C(=O)O)c4O)[C@@H]2CC1CC3 (single isomer, unassigned) | 8 (≈ 14.9 µM) | – | 16 (≈ 29.9 µM) | – | – | – | Active | – | 8 (≈ 14.9 µM) | Active | – | – | – | – | – | – |
| C=C1C[C@]23C=C(SCCO)C(=O)[C@@](C)(CCC(=O)Nc4c(O)ccc(C(=O)O)c4O)[C@@H]2CC1CC3 (single isomer, unassigned) | > 32 | 2 (≈ 3.99 µM) | 8 (≈ 15.9 µM) | > 32 | > 32 | > 32 | – | > 32 | 32 (≈ 63.8 µM) | – | – | 223 | -7.72 | -8.8 | -1.09 | 1.17 |
| C=C1C[C@@]23CCC1C[C@H]2[C@](C)(CCC(=O)Nc1c(O)ccc(C(=O)O)c1O)C(=O)[C@@H]1O[C@@H]13 (single isomer, unassigned) | 4 (≈ 9.06 µM) | 2 (≈ 4.53 µM) | 8 (≈ 18.1 µM) | 16 | > 32 | 4 (≈ 9.06 µM) | Active | > 32 | 4 (≈ 9.06 µM) | Active | – | 102 | -7.59 | -9.25 | -1.66 | 1.17 |
| CC(=O)NC[C@H]1CN(c2ccc(N3CCOCC3)c(F)c2)C(=O)O1 [LINEZOLID] | 0.5 (≈ 1.48 µM) | 0.5 (≈ 1.48 µM) | 0.5 (≈ 1.48 µM) | – | – | – | – | – | 0.5 (≈ 1.48 µM) | – | – | – | – | – | – | – |
